Test results as given in ChEMBL document CHEMBL4229321, “Monoterpenoid Indole Alkaloids from Kopsia officinalis and the Immunosuppressive Activity of Rhazinilam” (J Nat Prod, 2017).
Calls of active or inactive are those of the source. The calls are words filed in the database; no cut-off is given here.

What was measured:
T-cell line [1] = test: Immunosuppressive activity in human T cells assessed as reduction in anti-CD3/anti-CD28 antibody-induced cell proliferation incubated for 72 hrs by CFSE based flow cytometry; assay type: functional
Procedure, shortened: (§1)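 Cells (10^6 cells/mL) labelled with 2.5 μM CFSE at 37 °C for 10 min. T cells from healthy donors (95% purity) were activated with plate-bound anti-CD3 (2 μg/mL) plus soluble anti-CD28 (1 μg/mL). Alternatively, PBMCs were mixed with equal numbers of 3000-rad-irradiated allogeneic PBMCs. Cells were cultured with or without drug for 72 h in RPMI 1640 with 10% FBS, and CFSE dilution was read by flow cytometry. Unstimulated cells served as 0% and stimulated untreated cells as 100%. IC50 was calculated from these.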

T-cell line [2] = test: Induction of cell cycle arrest in anti-CD3/anti-CD28 antibody-stimulated human T cells assessed as accumulation at S phase at 0.1 uM incubated for 72 hrs by flow cytometry (reference value: 18.1%); assay type: functional
T-cell line [3] = test: Effect on anti-CD3/anti-CD28 antibody-induced cell activation in human T cells assessed as effect on CD25 expression at 1 uM incubated for 24 hrs by flow cytometry (reference value: 69.1%); assay type: functional
T-cell line [4] = test: Effect on anti-CD3/anti-CD28 antibody-induced cell activation in human T cells assessed as effect on CD25 expression at 0.2 uM incubated for 24 hrs by flow cytometry (reference value: 69.1%); assay type: functional
T-cell line [5] = test: Immunosuppressive activity in human T cells assessed as reduction in alloantigen stimulation-induced cell proliferation incubated for 72 hrs by CFSE based flow cytometry; assay type: functional; procedure, shortened: as §1
T-cell line [6] = test: Cytotoxicity in human T cells assessed as reduction in cell viability at 20 to 320 uM incubated for 72 hrs by CCK8 assay; assay type: cell-based
Procedure, shortened: (§2)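 Naive human T cells or PBMCs (10^6 cells/mL) exposed to 20, 40, 80, 160 or 320 μM or vehicle for 72 h. Viability read by CCK-8 as OD450, with untreated cells set to 100%. Mean ± SEM, n = 5 per group, three independent experiments.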

PBMC = test: Cytotoxicity in human PBMC cells assessed as reduction in cell viability at 20 to 320 uM incubated for 72 hrs by CCK8 assay; assay type: cell-based; procedure, shortened: as §2
T-cell line [7] = test: Effect on anti-CD3/anti-CD28 antibody-induced cell activation in human T cells assessed as effect on CD25 expression at 0.2 to 5 uM incubated for 24 hrs by flow cytometry; assay type: functional, cell-based
T-cell line [8] = test: Effect on anti-CD3/anti-CD28 antibody-induced cell activation in human T cells assessed as effect on CD69 expression at 0.2 to 5 uM incubated for 24 hrs by flow cytometry; assay type: functional, cell-based
T-cell line [9] = test: Induction of cell cycle arrest in anti-CD3/anti-CD28 antibody-stimulated human T cells assessed as accumulation at G0/G1 phase at 0.2 uM incubated for 72 hrs by flow cytometry (reference value: 66.6%); assay type: functional
T-cell line [10] = test: Induction of cell cycle arrest in anti-CD3/anti-CD28 antibody-stimulated human T cells assessed as accumulation at S phase at 0.2 uM incubated for 72 hrs by flow cytometry (reference value: 18.1%); assay type: functional
T-cell line [11] = test: Induction of cell cycle arrest in anti-CD3/anti-CD28 antibody-stimulated human T cells assessed as accumulation at G2/M phase at 0.2 uM incubated for 72 hrs by flow cytometry (reference value: 15.3%); assay type: functional
T-cell line [12] = test: Induction of cell cycle arrest in anti-CD3/anti-CD28 antibody-stimulated human T cells assessed as accumulation at G0/G1 phase at 1 uM incubated for 72 hrs by flow cytometry (reference value: 66.6%); assay type: functional
T-cell line [13] = test: Induction of cell cycle arrest in anti-CD3/anti-CD28 antibody-stimulated human T cells assessed as accumulation at S phase at 1 uM incubated for 72 hrs by flow cytometry (reference value: 18.1%); assay type: functional
T-cell line [14] = test: Induction of cell cycle arrest in anti-CD3/anti-CD28 antibody-stimulated human T cells assessed as accumulation at G2/M phase at 1 uM incubated for 72 hrs by flow cytometry (reference value: 15.3%); assay type: functional
T-cell line [15] = test: Induction of cell cycle arrest in anti-CD3/anti-CD28 antibody-stimulated human T cells assessed as accumulation at G0/G1 phase at 5 uM incubated for 72 hrs by flow cytometry (reference value: 66.6%); assay type: functional
T-cell line [16] = test: Induction of cell cycle arrest in anti-CD3/anti-CD28 antibody-stimulated human T cells assessed as accumulation at S phase at 5 uM incubated for 72 hrs by flow cytometry (reference value: 18.1%); assay type: functional
T-cell line [17] = test: Induction of cell cycle arrest in anti-CD3/anti-CD28 antibody-stimulated human T cells assessed as accumulation at G2/M phase at 5 uM incubated for 72 hrs by flow cytometry (reference value: 15.3%); assay type: functional
T-cell line [18] = test: Inhibition of IL6 production in anti-CD3/anti-CD28 antibody-stimulated human T cells at 0.2 to 5 uM incubated for 48 hrs by ELISA; assay type: functional, cell-based
Procedure, shortened: (§3)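 Human T cells (10^6 cells/mL) treated with 0.2, 1 or 5 μM drug, LY-294002 (50 μM) or vehicle and activated with anti-CD3 (2 μg/mL) plus soluble anti-CD28 (1 μg/mL) for 48 h. Supernatant IL-6 and IL-17 were quantified by ELISA against recombinant cytokine standard curves. Mean ± SEM, n = 5 per group, three independent experiments.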

T-cell line [19] = test: Inhibition of IL17 production in anti-CD3/anti-CD28 antibody-stimulated human T cells at 0.2 to 5 uM incubated for 48 hrs by ELISA; assay type: functional, cell-based; procedure, shortened: as §3
T-cell line [20] = test: Effect on anti-CD3/anti-CD28 antibody-induced cell activation in human T cells assessed as effect on CD25 expression at 5 uM incubated for 24 hrs by flow cytometry (reference value: 69.1%); assay type: functional
T-cell line [21] = test: Effect on anti-CD3/anti-CD28 antibody-induced cell activation in human T cells assessed as effect on CD69 expression at 0.2 uM incubated for 24 hrs by flow cytometry (reference value: 41.2%); assay type: functional
T-cell line [22] = test: Effect on anti-CD3/anti-CD28 antibody-induced cell activation in human T cells assessed as effect on CD69 expression at 1 uM incubated for 24 hrs by flow cytometry (reference value: 41.2%); assay type: functional
T-cell line [23] = test: Effect on anti-CD3/anti-CD28 antibody-induced cell activation in human T cells assessed as effect on CD69 expression at 5 uM incubated for 24 hrs by flow cytometry (reference value: 41.2%); assay type: functional
T-cell line [24] = test: Effect on anti-CD3/anti-CD28 antibody-induced cell activation in human T cells assessed as effect on CD25 expression at 0.1 uM incubated for 24 hrs by flow cytometry (reference value: 69.1%); assay type: functional
T-cell line [25] = test: Effect on anti-CD3/anti-CD28 antibody-induced cell activation in human T cells assessed as effect on CD69 expression at 0.1 uM incubated for 24 hrs by flow cytometry (reference value: 41.2%); assay type: functional

`O=C1[C@H]2CN3CCC[C@]45CC[C@@]6(Nc7ccccc7[C@@]26[C@@H]34)[C@@]1(O)C5` gave an IC50 (T-cell line [1]) of 25.4 µM.
Work on `COC(=O)N1c2c(OC)cccc2[C@@]23[C@H]4CN5CCC[C@@](CC[C@]12C(=O)O)(CC4=O)[C@H]53` yielded an IC50 (T-cell line [1]) of 27.8 µM.
`C[N+]12CCC[C@]34CC[C@@]5(Nc6ccccc6[C@]5(CC1)[C@H]32)[C@H](C(=O)[O-])C4` (some centres undefined) was tested, and the IC50 (T-cell line [1]) was 21.6 µM.
In the case of `CC(=O)O[C@H]1C(=O)[C@@]2(C)[C@H]([C@H](OC(=O)c3ccccc3)[C@]3(O)C[C@H](OC(=O)[C@H](O)[C@@H](NC(=O)c4ccccc4)c4ccccc4)C(C)=C1C3(C)C)[C@]1(OC(C)=O)CO[C@@H]1C[C@@H]2O` [PACLITAXEL], the Activity (T-cell line [2]) is reported as 16.9%.
`CC[C@]12CCCn3ccc(c31)-c1ccccc1NC(=O)CC2` [RHAZINILAM] was tested, and the Activity (T-cell line [3]) was 70.3%, the Activity (T-cell line [4]) was 68.8% and the IC50 (T-cell line [1]) was 1 µM. The IC50 (T-cell line [5]) was 1.1 µM, the Activity (T-cell line [6]) was “Non-Toxic” and the Activity (PBMC) was “Non-Toxic”. The Activity (T-cell line [7]) was “inactive”, the Activity (T-cell line [8]) was “inactive” and the Activity (T-cell line [9]) was 66.5%. It also gave an Activity (T-cell line [10]) of 16.8%, an Activity (T-cell line [11]) of 16.7% and an Activity (T-cell line [12]) of 57.4%. The Activity (T-cell line [13]) was 19.7%, the Activity (T-cell line [14]) was 22.9% and the Activity (T-cell line [15]) was 42.1%. For the same compound, the Activity (T-cell line [16]) was 17.6%, the Activity (T-cell line [17]) was 40.3% and the inhibition (T-cell line [18]) was “Active”. For the same compound, the inhibition (T-cell line [19]) was “Active”, the Activity (T-cell line [20]) was 69.3% and the Activity (T-cell line [21]) was 41.1%. For the same compound, the Activity (T-cell line [22]) was 42.4% and the Activity (T-cell line [23]) was 41.6%.
`C=CC[C@@H]1/C=C(\C)C[C@H](C)C[C@H](OC)[C@H]2O[C@@](O)(C(=O)C(=O)N3CCCC[C@H]3C(=O)O[C@H](/C(C)=C/[C@@H]3CC[C@@H](O)[C@H](OC)C3)[C@H](C)[C@@H](O)CC1=O)[C@H](C)C[C@@H]2OC` [TACROLIMUS ANHYDROUS] showed an Activity (T-cell line [24]) of 6.8% and an Activity (T-cell line [25]) of 13.1%.
